Numbering of substitutions follows the chain as printed. “And” between values parts separate entries of the source, which are not always exact repeats. Equal values may be shown once. “Also recorded” adds a separate entry of the source. Read-outs that look alike come from different tables or passages of the source. Marks after values point to notes of the source that are not given here.
Columns and labels:
[1] = biological target: T1, native TRPV3 channels (Homo sapiens, UniProt Q8NET8); format: cell-based; settings: for activation of membrane currents by TRP channel agonists: bath superfusion, 2-APB 30 µM; for increase of 2-APB-activated TRPV3 whole cell current amplitude: 100 µM ATP, n = 4 cells
T1 sequence (Q8NET8 1-790): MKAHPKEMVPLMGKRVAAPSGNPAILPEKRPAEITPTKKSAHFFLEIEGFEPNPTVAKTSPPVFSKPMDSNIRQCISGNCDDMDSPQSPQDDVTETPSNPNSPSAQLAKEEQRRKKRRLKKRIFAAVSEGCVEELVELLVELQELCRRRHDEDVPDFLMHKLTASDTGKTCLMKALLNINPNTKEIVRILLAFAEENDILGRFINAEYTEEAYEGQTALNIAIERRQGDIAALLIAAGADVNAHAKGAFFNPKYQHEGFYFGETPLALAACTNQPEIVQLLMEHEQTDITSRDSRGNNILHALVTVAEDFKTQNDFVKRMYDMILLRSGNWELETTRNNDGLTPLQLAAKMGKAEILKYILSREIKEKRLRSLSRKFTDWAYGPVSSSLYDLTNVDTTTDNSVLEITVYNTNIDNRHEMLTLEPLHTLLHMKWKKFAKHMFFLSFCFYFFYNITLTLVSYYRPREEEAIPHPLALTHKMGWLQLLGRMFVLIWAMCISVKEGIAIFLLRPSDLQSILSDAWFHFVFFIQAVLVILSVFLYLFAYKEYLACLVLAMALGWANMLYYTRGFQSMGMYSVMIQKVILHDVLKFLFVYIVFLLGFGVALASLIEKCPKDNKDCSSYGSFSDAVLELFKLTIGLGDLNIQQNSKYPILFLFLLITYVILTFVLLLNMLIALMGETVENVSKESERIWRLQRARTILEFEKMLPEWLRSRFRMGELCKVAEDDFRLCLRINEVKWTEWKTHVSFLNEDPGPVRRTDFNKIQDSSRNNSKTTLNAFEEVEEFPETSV
How it was run: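 Whole-cell voltage clamp of primary human epidermal keratinocytes plated on coverslips and recorded 24–48 h later, at room temperature. Bath was NaCl/KCl/HEPES/glucose/MgCl2/1.8 mM BaCl2, pH 7.4; pipette was Cs-methanesulfonate with ~50 nM free Ca2+, pH 7.3. Voltage steps were run in 30 µM 2-APB, then with 100 µM ATP or vehicle. Tail currents were fitted with Boltzmann functions for V0.5 and VIF; n = 4 cells.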

[2] = biological target: T2, human TRPV3 (WT) (Homo sapiens, UniProt Q8NET8); format: cell-based
T2 sequence (Q8NET8 1-790): T1 sequence (Q8NET8 1-790)

[3] = biological target: T3, TRPV3 R696A (Homo sapiens, UniProt Q8NET8, R696A); format: cell-based
T3 sequence (Q8NET8 1-790 R696A): T1 sequence (Q8NET8 1-790) with R696A

[4] = biological target: T4, WT TRPV3 (Homo sapiens, UniProt Q8NET8); format: biochemical; settings: inside-out patches, +80 mV; for effect on NPOPEN of PI-PLC-stimulated TRPV3: 30 µM diC8-phosphatidylinositol phosphate
T4 sequence (Q8NET8 1-790): T1 sequence (Q8NET8 1-790)
How it was run: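 WT TRPV3 was expressed in HM1 cells by calcium-phosphate transfection and recorded 24–48 h later. Inside-out patches were held at +80 mV in symmetrical NaCl/HEPES/EGTA at pH 7.4. Patches got anti-PI(4,5)P2 mAb (1:200) or 0.5 U/ml PI-PLC for 5 min, or 100 µM OAG for 2 min, by perfusion and then a still bath. diC8-phosphoinositides were added after PI-PLC. NPOPEN was taken before and after; Hill fit over 1–60 µM.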

[5] = biological target: T3, TRPV3 R696A; format: biochemical; settings: 30 µM diC8-PI(4,5)P2, inside-out patches
How it was run: (§1)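 HM1 cells were calcium-phosphate transfected with the mutant channel, GFP-identified, and used 24–48 h later. Inside-out patches were held at +80 mV at 21–24°C in symmetrical 145 mM NaCl, 5 mM […], 20 mM HEPES, 1 mM EGTA, pH 7.4. Patches received anti-PI(4,5)P2 mAb (1:200) or 0.5 U/ml PI-PLC, then 30 µM diC8-PI(4,5)P2. NPOPEN was measured, n = 3–5 patches.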

[6] = biological target: T5, TRPV3 K705A (Homo sapiens, UniProt Q8NET8, K705A); format: biochemical; settings: 30 µM diC8-PI(4,5)P2, inside-out patches
T5 sequence (Q8NET8 1-790 K705A): T1 sequence (Q8NET8 1-790) with K705A
How it was run: as §1

NCCOB(c1ccccc1)c1ccccc1 [2-APB, 2-aminoethyoxy diphenylborinate]
activation of membrane currents by TRP channel agonists ([1]; whole cell): activated small voltage-dependent currents | increase in 2-APB potency after CCh exposure [2]: approximately fourfold

Nc1ncnc2c1ncn2[C@@H]1O[C@H](COP(=O)(O)OP(=O)(O)OP(=O)(O)O)[C@@H](O)[C@H]1O [ATP]
increase of 2-APB-activated TRPV3 whole cell current amplitude ([1]; 30 µM 2-APB, +80 mV): 5.6 ± 1.6 fold | increase of 2-APB-activated TRPV3 whole cell current amplitude ([1]; 30 µM 2-APB, −80 mV): 6.3 ± 1.9 fold | increase of voltage-independent fraction (VIF) ([1]; after 100 µM ATP, 30 µM 2-APB): 26.7 ± 5.1% | shift of half-maximal activation (V0.5) ([1]; after 100 µM ATP, 30 µM 2-APB): −61.7 ± 17.8 mV

C[N+](C)(C)CCOC(N)=O.[Cl-] [CCh, carbamylcholine]
Arrhenius slope of temperature-dependent activation [2]: 10.3 | apparent threshold for temperature-dependent activation (Th) [2]: 18.3 ^a °C | change of thermal coefficient (Q10) by CCh exposure [2]: changed only slightly | fold change in step current [2]: 31.1 fold and 31.1 ± 7.9 fold | shift of apparent threshold for thermal activation (Th) [2]: −10 °C | ΔVIF [3]: 21.3%

Cc1ccc(C(C)C)cc1O [Carvacrol, carvacrol]
activation of membrane currents by TRP channel agonists ([1]; whole cell): elicited currents

CCCCCCCC/C=C\CCCCCCCC(=O)OC[C@H](CO)OC(C)=O [OAG, 1-oleoyl-2-acetyl-sn-glycerol]
effect on TRPV3 channel activity (NPOPEN) ([4]; 100 µM OAG): did not significantly increase; also recorded: failed to significantly elevate NPOPEN

CCCCCCCC(=O)OC[C@H](COP(=O)(O)O[C@@H]1[C@H](O)[C@H](OP(=O)(O)O)[C@@H](O)[C@H](O)[C@H]1O)OC(=O)CCCCCCC [PI(3)P]
effect on NPOPEN of PI-PLC-stimulated TRPV3 [4]: failed to significantly decrease NPOPEN

CCCCCCCC(=O)OC[C@H](COP(=O)(O)O[C@H]1[C@H](O)[C@@H](OP(=O)(O)O)[C@H](OP(=O)(O)O)[C@@H](OP(=O)(O)O)[C@H]1O)OC(=O)CCCCCCC [PI(3,4,5)P3]
effect on NPOPEN of PI-PLC-stimulated TRPV3 [4]: failed to significantly decrease NPOPEN

CCCCCCCC(=O)OC[C@H](COP(=O)(O)O[C@@H]1[C@H](O)[C@H](OP(=O)(O)O)[C@@H](O)[C@H](OP(=O)(O)O)[C@H]1O)OC(=O)CCCCCCC [PI(3,5)P2]
effect on NPOPEN of PI-PLC-stimulated TRPV3 [4]: failed to significantly decrease NPOPEN

CCCCCCCC(=O)OC[C@H](COP(=O)(O)O[C@H]1[C@H](O)[C@@H](O)[C@H](OP(=O)(O)O)[C@@H](O)[C@H]1O)OC(=O)CCCCCCC [PI(4)P]
effect on NPOPEN of PI-PLC-stimulated TRPV3 [4]: failed to significantly decrease NPOPEN

CCCCCCCC(=O)OC[C@H](COP(=O)(O)O[C@H]1[C@H](O)[C@@H](OP(=O)(O)O)[C@H](O)[C@@H](O)[C@H]1O)OC(=O)CCCCCCC [PI(5)P]
effect on NPOPEN of PI-PLC-stimulated TRPV3 [4]: failed to significantly decrease NPOPEN

N.N.N.N.N.N.N.N.N.N.N.N.N.N.[Cl-].[Cl-].[Cl-].[Cl-].[Cl-].[Cl-].[O-2].[O-2].[Ru+3].[Ru+3].[Ru+4] [Ruthenium red]
block of 2-APB-activated current ([1]; whole cell, ruthenium red): eliminated only the inward component

COC[C@H]1OC(=O)c2coc3c2[C@@]1(C)C1=C(C3=O)[C@@H]2CCC(=O)[C@@]2(C)C[C@H]1OC(C)=O [WM, wortmannin]
current potentiation (fold increase) [2]: 9.6 ± 2.2 fold and 13.2 ± 2.8 fold | ΔV0.5 [2]: −98.4 ± 18.6 mV | ΔVIF [2]: 19.7 ± 3.8%

CC12CCC(CC1=O)C2(C)C (stereo not drawn) [camphor]
activation of membrane currents by TRP channel agonists ([1]; whole cell): elicited currents

CCCCCCCC(=O)OC[C@H](COP(=O)(O)O[C@@H]1[C@H](O)[C@H](O)[C@@H](OP(=O)(O)O)[C@H](OP(=O)(O)O)[C@H]1O)OC(=O)CCCCCCC [diC8-PI(4,5)P2, D-myo-phosphatidylinositol 4,5-bisphosphate C8]
effect on NPOPEN of PI-PLC-stimulated TRPV3 [4]: nearly maximal inhibitory effect | effect on channel activity [5]: unaffected; also recorded: insensitive | effect on channel activity [6]: unaffected; also recorded: insensitive

— publication PMC3047606 (The Journal of General Physiology, 2011)
